For data set [1], the target named is T1, LIM domain kinase 1 (Homo sapiens, UniProt P53667). The data set can be described thus: Inhibition of recombinant N-terminal 6His-tagged LIMK1 (unknown origin) expressed in Sf21 cells by HTRF assay using cofilin as a substrate.
Target sequence in this assay (P53667 whole entry, the tested form may be a part): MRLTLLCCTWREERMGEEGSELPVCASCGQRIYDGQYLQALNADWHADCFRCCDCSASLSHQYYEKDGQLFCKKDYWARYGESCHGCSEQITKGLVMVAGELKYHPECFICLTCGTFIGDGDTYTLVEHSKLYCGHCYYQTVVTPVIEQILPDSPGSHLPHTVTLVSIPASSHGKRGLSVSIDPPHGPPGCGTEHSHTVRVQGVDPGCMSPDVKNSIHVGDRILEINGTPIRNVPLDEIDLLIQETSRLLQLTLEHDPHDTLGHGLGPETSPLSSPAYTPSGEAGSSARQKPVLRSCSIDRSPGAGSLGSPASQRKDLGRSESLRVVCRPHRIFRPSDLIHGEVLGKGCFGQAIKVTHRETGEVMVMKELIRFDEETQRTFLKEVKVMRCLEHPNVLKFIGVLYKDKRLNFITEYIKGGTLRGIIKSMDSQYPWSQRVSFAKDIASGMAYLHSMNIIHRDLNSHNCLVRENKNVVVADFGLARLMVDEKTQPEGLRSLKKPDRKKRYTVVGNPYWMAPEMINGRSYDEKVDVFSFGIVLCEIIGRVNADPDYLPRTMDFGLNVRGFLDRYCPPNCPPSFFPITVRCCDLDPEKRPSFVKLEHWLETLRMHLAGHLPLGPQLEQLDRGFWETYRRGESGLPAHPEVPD
The target of data set [2] is T1, LIM domain kinase 1. In words: Inhibition of LIMK1 in human ZR75-1 cells assessed as inhibition of cofilin phosphorylation after 5 hrs. In kind it is cell-based, ZR-75-1. The method, boiled down:
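p-Cofilin biomarker assay in ZR-75-1 cells, imaged and quantified on a Cellomics array scan instrument.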
Target sequence in this assay (P53667 whole entry, the tested form may be a part): as above

Data set [3] addresses T2, LIM domain kinase 2 (Homo sapiens, UniProt P53671). In words: Inhibition of human N-terminal GST-tagged LIMK2. The method, boiled down:
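LIMK2 activity measured in a lanthabind-format assay.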
Target sequence in this assay (P53671 whole entry, the tested form may be a part): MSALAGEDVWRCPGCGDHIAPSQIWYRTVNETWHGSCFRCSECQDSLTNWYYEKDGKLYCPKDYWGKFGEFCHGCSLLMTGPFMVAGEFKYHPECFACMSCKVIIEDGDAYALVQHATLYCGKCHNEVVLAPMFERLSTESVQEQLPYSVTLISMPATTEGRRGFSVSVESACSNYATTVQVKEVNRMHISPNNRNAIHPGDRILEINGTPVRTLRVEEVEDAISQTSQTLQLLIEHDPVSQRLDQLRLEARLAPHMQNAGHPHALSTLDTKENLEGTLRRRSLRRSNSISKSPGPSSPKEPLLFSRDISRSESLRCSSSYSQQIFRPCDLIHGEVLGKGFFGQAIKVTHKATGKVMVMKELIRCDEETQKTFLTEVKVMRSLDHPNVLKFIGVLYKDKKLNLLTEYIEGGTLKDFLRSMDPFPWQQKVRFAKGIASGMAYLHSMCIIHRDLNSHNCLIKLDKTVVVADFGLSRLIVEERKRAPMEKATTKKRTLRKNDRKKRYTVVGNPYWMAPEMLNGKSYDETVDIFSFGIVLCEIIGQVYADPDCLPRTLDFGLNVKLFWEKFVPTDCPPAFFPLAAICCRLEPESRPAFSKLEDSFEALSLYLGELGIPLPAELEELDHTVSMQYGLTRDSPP

For data set [4], the system named is Liver microsome. In words: Metabolic stability in human liver microsome assessed per gram of tissue. Particulars: microsomes. In kind it is ADME. For orientation: Microsomes from liver hold many membrane-bound enzymes, among them those of drug oxidation.
Data set [5] is described as follows: Metabolic stability in mouse liver microsome assessed per gram of tissue. In kind it is ADME. Particulars: microsomes.
Data set [6] relates to MDA-MB-231. The data set can be described thus: Antiinvasion activity in human MDA-MB-231-luc cells at 3 uM by matrigel inverse invasion assay. In kind it is functional. The method, boiled down:
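MDA MB-231-luc cells plated on underside of transwell filter; invasion into matrigel plug (inverse format) scored by confocal microscopy of plug sections. Inhibition = proportion of cells invading beyond 60 µm versus under 60 µm, relative to control; compound at 3 µM.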

Data set [7] can be described thus: Cytotoxicity against human MDA-MB-231 cells assessed as viable cells at 10 uM. In kind it is cell-based. Particulars: read-out: Activity. In outline: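 MTT viability assay; cells exposed to 10 µM inhibitor, read-out as % viable cells.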
Data set [8] has as its target Serine/threonine-protein kinase PAK 3 (Homo sapiens) (UniProt O75914). Particulars: 10 uM.
Data set [9] has as its target 5'-AMP-activated protein kinase catalytic subunit alpha-2 (Homo sapiens) (UniProt P54646). As to conditions: 10 uM.
Data set [10] addresses Cyclin-dependent kinase 2 (Homo sapiens) (UniProt P24941). Particulars: 10 uM.
For data set [11], the target named is Cyclin-dependent kinase 18 (Homo sapiens) (UniProt Q07002). As to conditions: 10 uM.
Data set [12] addresses T3, Serine/threonine-protein kinase MAK (Homo sapiens) (UniProt P20794).
T3 sequence (whole entry): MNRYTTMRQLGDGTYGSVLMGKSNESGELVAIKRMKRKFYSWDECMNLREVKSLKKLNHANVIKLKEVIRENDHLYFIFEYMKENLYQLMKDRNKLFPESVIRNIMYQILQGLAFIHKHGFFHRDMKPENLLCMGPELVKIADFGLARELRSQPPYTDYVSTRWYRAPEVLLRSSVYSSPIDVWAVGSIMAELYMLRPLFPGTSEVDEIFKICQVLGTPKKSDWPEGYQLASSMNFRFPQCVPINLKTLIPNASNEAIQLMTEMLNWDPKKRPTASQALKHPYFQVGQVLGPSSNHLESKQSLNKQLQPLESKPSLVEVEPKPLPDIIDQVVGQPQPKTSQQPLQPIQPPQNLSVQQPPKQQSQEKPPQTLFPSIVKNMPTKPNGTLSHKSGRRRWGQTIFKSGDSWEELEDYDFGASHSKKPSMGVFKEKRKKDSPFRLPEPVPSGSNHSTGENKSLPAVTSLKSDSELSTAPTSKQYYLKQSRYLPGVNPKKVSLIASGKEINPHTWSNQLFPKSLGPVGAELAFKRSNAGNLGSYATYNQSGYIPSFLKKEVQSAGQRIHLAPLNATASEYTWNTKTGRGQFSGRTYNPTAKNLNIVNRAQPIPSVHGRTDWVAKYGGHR
As to conditions: 10 uM.

For data set [13], the target named is T4, Phosphatidylinositol 5-phosphate 4-kinase type-2 gamma (Homo sapiens) (UniProt Q8TBX8).
T4 sequence (whole entry): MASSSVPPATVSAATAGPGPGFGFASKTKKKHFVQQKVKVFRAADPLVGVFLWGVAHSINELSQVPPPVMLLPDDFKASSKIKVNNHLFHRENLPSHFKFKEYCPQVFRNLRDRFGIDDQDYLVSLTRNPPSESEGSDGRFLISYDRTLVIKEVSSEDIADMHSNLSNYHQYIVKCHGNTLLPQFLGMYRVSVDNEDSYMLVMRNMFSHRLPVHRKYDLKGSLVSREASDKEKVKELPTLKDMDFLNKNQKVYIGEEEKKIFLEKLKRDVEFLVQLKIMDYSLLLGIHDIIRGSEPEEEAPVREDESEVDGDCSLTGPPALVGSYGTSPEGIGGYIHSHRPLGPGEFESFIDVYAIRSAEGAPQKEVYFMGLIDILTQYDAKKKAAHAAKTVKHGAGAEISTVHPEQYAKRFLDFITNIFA
As to conditions: 10 uM.

The target of data set [14] is Cyclin-dependent kinase 7 (Homo sapiens) (UniProt P50613). Particulars: 10 uM.
The target of data set [15] is T5, Discoidin domain-containing receptor 2 (Homo sapiens) (UniProt Q16832).
T5 sequence (whole entry): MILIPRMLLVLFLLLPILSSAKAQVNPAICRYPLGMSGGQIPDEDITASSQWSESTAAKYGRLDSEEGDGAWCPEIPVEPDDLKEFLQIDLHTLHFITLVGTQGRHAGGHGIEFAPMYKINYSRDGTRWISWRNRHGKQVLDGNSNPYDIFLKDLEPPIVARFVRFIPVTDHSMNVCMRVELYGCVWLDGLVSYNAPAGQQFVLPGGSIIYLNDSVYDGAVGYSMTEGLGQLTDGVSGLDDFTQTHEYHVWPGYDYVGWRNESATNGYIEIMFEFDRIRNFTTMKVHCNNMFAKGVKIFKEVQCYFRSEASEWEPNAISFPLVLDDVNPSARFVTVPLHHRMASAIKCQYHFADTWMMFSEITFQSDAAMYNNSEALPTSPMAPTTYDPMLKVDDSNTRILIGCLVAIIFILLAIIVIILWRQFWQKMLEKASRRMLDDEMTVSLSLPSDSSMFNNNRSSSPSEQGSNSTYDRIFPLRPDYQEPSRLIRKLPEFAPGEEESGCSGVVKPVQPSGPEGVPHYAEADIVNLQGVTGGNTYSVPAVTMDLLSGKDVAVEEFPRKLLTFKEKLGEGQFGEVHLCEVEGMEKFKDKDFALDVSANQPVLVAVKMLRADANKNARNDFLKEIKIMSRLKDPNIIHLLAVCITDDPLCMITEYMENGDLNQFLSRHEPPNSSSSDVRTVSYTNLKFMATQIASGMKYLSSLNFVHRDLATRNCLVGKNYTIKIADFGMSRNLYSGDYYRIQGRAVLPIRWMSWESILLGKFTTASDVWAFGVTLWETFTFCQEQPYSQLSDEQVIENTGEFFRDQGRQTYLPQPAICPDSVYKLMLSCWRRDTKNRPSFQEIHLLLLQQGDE
As to conditions: 10 uM.

For data set [16], the target named is Serine/threonine-protein kinase 16 (Homo sapiens) (UniProt O75716). Particulars: 10 uM.
For data set [17], the target named is T6, Mitogen-activated protein kinase 15 (Homo sapiens) (UniProt Q8TD08).
T6 sequence (whole entry): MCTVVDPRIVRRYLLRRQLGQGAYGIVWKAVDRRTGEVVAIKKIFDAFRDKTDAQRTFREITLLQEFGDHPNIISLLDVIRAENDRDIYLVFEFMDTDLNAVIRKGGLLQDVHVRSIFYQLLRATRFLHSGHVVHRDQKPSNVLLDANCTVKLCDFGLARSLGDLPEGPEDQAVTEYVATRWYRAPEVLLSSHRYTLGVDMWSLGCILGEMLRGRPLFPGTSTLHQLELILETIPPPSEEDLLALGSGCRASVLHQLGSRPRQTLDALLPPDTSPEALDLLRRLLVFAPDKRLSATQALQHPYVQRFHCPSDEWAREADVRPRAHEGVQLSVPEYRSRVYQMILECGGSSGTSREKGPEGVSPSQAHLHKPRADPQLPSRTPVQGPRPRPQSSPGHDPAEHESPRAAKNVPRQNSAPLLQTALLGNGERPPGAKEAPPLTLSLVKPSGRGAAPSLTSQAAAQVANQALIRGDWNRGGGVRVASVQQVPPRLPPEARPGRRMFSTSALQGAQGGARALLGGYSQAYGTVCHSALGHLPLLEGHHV
Particulars: 10 uM.

The target in data set [18] is T1, LIM domain kinase 1. As to conditions: 10 uM.
Target sequence in this assay (P53667 whole entry, looked up, the tested form may be a part): as the sequence (P53667 whole entry, the tested form may be a part) above
The target in data set [19] is T7, Cyclin-dependent kinase-like 2 (Homo sapiens) (UniProt Q92772).
T7 sequence (whole entry): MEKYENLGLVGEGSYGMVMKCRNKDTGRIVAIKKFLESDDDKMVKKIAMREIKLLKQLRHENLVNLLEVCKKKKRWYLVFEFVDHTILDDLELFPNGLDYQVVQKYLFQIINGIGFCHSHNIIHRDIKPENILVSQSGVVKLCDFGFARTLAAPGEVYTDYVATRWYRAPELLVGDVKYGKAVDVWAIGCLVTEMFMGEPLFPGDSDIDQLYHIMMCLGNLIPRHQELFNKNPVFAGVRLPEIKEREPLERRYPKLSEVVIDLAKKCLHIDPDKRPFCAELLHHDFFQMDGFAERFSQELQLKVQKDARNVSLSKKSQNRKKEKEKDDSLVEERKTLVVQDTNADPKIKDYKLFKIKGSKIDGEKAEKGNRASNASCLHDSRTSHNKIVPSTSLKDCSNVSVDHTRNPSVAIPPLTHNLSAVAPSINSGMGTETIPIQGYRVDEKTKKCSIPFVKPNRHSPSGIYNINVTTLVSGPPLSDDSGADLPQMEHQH
Particulars: 10 uM.

Data set [20] has as its target 5'-AMP-activated protein kinase catalytic subunit alpha-1 (Homo sapiens) (UniProt Q13131). As to conditions: 10 uM.
Data set [21] deals with T2, LIM domain kinase 2. Particulars: 10 uM.
Target sequence in this assay (P53671 whole entry, looked up, the tested form may be a part): as the sequence (P53671 whole entry, the tested form may be a part) above

The values below come from ChEMBL document CHEMBL3621108, “Discovery, Development, and SAR of Aminothiazoles as LIMK Inhibitors with Cellular Anti-Invasive Properties” (J Med Chem, 2015).

Usually IC50 stands for the concentration at which inhibition is half-maximal. Broadly, the inhibition is the relative decrease from the control value, in per cent. A lower inhibition goes with little suppression.

Chain of Serine/threonine-protein kinase PAK 3 (Homo sapiens) (O75914 whole entry, looked up): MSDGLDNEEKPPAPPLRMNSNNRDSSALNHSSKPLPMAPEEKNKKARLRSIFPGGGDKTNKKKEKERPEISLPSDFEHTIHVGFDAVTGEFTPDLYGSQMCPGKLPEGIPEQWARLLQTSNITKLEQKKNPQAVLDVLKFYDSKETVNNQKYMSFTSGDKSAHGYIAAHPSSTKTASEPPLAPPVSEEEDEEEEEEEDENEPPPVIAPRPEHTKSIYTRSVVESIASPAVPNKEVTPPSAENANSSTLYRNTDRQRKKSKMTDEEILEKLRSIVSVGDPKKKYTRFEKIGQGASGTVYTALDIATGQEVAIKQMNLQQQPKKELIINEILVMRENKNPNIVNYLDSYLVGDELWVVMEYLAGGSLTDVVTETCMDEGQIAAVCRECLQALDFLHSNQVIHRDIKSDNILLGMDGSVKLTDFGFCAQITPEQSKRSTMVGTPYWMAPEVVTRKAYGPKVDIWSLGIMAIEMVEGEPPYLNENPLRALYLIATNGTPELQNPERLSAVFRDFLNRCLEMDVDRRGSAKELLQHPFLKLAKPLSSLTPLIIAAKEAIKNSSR
Chain of Cyclin-dependent kinase 18 (Homo sapiens) (Q07002 whole entry): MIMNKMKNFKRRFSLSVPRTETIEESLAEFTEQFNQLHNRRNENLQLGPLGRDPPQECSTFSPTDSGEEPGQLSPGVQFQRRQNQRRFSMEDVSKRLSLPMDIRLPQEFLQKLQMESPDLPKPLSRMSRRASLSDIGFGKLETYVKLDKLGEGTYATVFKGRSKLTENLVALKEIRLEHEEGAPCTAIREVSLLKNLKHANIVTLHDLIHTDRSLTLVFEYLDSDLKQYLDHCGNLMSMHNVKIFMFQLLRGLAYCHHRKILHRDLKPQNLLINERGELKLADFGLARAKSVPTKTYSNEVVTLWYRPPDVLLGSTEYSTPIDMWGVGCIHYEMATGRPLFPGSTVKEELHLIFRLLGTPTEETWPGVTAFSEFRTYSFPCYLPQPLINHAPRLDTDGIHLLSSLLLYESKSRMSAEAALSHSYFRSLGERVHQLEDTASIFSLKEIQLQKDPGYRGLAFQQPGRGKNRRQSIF
Chain of Serine/threonine-protein kinase 16 (Homo sapiens) (O75716 whole entry): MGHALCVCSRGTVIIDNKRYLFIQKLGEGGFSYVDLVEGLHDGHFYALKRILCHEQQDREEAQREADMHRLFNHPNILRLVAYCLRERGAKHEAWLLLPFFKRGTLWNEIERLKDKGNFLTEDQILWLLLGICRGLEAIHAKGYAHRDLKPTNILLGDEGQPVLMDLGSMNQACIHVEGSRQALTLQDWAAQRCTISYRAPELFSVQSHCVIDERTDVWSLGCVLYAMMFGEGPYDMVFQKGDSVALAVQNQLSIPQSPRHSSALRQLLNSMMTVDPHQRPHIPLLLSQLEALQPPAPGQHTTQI
Chain of 5'-AMP-activated protein kinase catalytic subunit alpha-1 (Homo sapiens) (Q13131 whole entry, looked up, the tested form may be a part): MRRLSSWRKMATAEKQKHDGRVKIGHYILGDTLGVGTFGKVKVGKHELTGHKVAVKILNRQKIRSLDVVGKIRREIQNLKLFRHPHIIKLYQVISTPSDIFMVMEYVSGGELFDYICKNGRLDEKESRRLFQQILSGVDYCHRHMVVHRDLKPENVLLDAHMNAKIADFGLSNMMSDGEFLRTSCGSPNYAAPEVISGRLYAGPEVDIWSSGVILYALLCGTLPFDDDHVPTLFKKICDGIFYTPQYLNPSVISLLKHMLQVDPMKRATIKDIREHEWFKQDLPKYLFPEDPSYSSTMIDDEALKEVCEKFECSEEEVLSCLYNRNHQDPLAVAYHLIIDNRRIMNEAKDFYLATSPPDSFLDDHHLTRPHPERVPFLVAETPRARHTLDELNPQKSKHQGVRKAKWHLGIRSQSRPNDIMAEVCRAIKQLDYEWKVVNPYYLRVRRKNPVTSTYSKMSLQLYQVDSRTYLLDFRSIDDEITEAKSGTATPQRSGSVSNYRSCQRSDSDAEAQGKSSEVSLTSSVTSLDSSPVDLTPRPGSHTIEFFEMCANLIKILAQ
Chain of Cyclin-dependent kinase 7 (Homo sapiens) (P50613 whole entry, the tested form may be a part): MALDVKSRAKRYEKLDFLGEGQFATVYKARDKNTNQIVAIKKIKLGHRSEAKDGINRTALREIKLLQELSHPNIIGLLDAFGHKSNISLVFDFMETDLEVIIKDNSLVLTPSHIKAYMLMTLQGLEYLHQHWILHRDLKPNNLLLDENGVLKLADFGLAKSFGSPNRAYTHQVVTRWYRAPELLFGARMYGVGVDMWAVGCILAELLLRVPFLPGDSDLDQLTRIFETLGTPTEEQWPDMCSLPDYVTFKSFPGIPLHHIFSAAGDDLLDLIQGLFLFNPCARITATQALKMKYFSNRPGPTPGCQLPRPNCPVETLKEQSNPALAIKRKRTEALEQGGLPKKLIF
Chain of 5'-AMP-activated protein kinase catalytic subunit alpha-2 (Homo sapiens) (P54646 whole entry, looked up): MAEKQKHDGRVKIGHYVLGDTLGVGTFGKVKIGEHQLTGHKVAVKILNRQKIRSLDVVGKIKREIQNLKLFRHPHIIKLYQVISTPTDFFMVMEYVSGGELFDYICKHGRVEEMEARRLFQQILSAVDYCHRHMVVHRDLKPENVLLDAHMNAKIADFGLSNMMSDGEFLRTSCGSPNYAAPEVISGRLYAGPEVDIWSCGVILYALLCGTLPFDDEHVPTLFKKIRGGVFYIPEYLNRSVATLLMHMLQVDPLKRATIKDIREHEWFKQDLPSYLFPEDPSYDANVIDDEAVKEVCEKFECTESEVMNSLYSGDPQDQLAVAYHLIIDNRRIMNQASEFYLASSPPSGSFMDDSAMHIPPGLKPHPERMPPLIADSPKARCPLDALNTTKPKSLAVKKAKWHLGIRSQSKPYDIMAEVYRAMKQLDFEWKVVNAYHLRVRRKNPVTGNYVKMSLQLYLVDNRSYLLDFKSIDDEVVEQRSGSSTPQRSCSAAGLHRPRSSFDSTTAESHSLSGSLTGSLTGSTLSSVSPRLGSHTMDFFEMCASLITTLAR

Turning to `CCCNc1ncc(-c2cnccc2-c2ccccc2Cl)s1`, the IC50 in [1] is 574 nM.
In the case of `CC(=O)Nc1ncc(-c2ccncc2-c2ccccc2Cl)s1`, the IC50 in data set [1] is 20 nM; in [2] it was 1400 nM.
The corresponding values for `CCCNc1ncc(-c2ccncc2-c2ccccc2C)s1` are 82 nM and 11500 nM.
As to `Cc1ccc(-c2cnccc2-c2cnc(NC(=O)C(C)C)s2)c(Cl)c1`, the IC50 in data set [3] came out at 3 nM; in data set [1], 1 nM. Also, the Stability in [4] is 8.3 mL/min; in data set [5], 19.4 mL/min. In addition, in data set [6], at 3 µM the inhibition was 48%. Also, the viability at 10 µM in data set [7] is 131%.
`CCCNc1ncc(-c2ccncc2-c2ccc(OC)cc2C(F)(F)F)s1`: the figures for the concentration for half-maximal inhibition (IC50) in [1] and in [2] were 13 nM and 2500 nM, respectively.
Consider `CC(C)CNc1ncc(-c2ccncc2-c2ccccc2Cl)s1`, for which the IC50 in data set [1] worked out at 5 nM; in data set [2] it was 1500 nM. The compound also yielded an inhibition at 3 µM in data set [6] of 34%. The viability at 10 µM in [7] was found to be 88%.
With `CCCNc1ncc(-c2ccncc2-c2ccccc2C(C)C)s1`, the IC50 in data set [1] was determined as 3300 nM.
Turning to `CCCNc1ncc(-c2ccncc2-c2ccccc2)s1`, the IC50 in [1] turned out to be 850 nM.
Turning to `C[C@@H](Nc1ncc(-c2ccncc2-c2ccccc2Cl)s1)c1ccccc1`, the IC50 came to 4 nM in data set [1] and 2100 nM in data set [2].
Turning to `CCCNc1ncc(-c2cccnc2-c2ccccc2Cl)s1`, the half-inhibitory concentration (IC50) in [1] came to 327 nM.
In the case of `C[C@H](Nc1ncc(-c2ccncc2-c2ccccc2Cl)s1)c1ccccc1`, the values for the IC50 in [1] and in data set [2] were 40 nM and 9200 nM, respectively.
For the compound `COc1ccc(-c2cnccc2-c2cnc(NC(=O)C(C)C)s2)c(C(F)(F)F)c1`, the inhibition in [8], in data set [9], in [10], in data set [11], in data set [12] and in [13] was above 90% throughout. In addition, the inhibition in data set [14], in data set [15], in data set [16], in [17], in data set [18] and in [19] was above 90% each time. Moreover, the inhibition in data set [20] and in data set [21] was above 90% each time. Further, the results for the IC50 in [3] and in [2] were 48 nM and 2000 nM, respectively. Also, the Stability amounted to 3.7 mL/min in [4] and 5.2 mL/min in [5]. For the same compound, in data set [6], the inhibition at 3 µM is 52%. In data set [7], the viability at 10 µM is 106%.
Take `CC(C)C(=O)Nc1ncc(-c2ccncc2-c2ccccc2Cl)s1`: the 50% inhibitory concentration (IC50) was found to be 3 nM in data set [1] and 800 nM in data set [2].
The corresponding values for `CCCNc1ncc(-c2ccncc2-c2ccccc2C(F)(F)F)s1` are 37 nM and 2200 nM.
`C=CCNc1nc(N)c(C(=O)c2ccc3c(c2)OCO3)s1`: in [1], the IC50 was 4000 nM.
Still for that read-out and setting: to `CCCNc1ncc(-c2ncccc2-c2ccccc2Cl)s1` belongs at least 30000 nM.
Turning to `Nc1ncc(-c2ccncc2-c2ccccc2Cl)s1`, the IC50 was 270 nM in data set [1] and above 30000 nM in data set [2].
As to `CCCNc1ncc(-c2ccncc2)s1`, the IC50 in data set [1] came out at 19000 nM.
Consider `CCCNc1ncc(-c2ccncc2-c2ccc(Cl)cc2)s1`, for which the IC50 in data set [1] was 620 nM.
Turning to `CCCNc1ncc(-c2ccncc2-c2ccccc2Cl)s1`, the IC50 is 15 nM in data set [1] and 3800 nM in data set [2].
The corresponding values for `Clc1ccccc1-c1cnccc1-c1cnc(Nc2ccccc2)s1` are 3 nM and 600 nM.
For the compound `CCCNc1ncc(-c2ccncc2-c2cccc(Cl)c2)s1`, the 50% inhibitory concentration (IC50) in data set [1] came to 500 nM.
Turning to `CCNc1ncc(-c2ccncc2-c2ccccc2Cl)s1`, the values for the IC50 in data set [1] and in data set [2] were 120 nM and 14000 nM, respectively.
Regarding `CCCN(C)c1ncc(-c2ccncc2-c2ccccc2Cl)s1`, the IC50 in data set [1] was 3100 nM.
